# Source: ChEMBL document CHEMBL4376857, “Discovery of Selective Inhibitors of Endoplasmic Reticulum Aminopeptidase 1” (J Med Chem, 2020)
# Active and inactive are the calls of the source. No cut-off for these calls is given here.
# Key:
# [1] = target: T1, Leucyl-cystinyl aminopeptidase (Mus musculus, UniProt Q8C129); assay: Inhibition of recombinant mouse C-terminal His6-tagged IRAP expressed in baculovirus infected BTA-TN-5B1-4 insect cells using L-AMC as substrate measured after 1 hr by fluorescence assay
# T1 sequence (Q8C129 whole entry): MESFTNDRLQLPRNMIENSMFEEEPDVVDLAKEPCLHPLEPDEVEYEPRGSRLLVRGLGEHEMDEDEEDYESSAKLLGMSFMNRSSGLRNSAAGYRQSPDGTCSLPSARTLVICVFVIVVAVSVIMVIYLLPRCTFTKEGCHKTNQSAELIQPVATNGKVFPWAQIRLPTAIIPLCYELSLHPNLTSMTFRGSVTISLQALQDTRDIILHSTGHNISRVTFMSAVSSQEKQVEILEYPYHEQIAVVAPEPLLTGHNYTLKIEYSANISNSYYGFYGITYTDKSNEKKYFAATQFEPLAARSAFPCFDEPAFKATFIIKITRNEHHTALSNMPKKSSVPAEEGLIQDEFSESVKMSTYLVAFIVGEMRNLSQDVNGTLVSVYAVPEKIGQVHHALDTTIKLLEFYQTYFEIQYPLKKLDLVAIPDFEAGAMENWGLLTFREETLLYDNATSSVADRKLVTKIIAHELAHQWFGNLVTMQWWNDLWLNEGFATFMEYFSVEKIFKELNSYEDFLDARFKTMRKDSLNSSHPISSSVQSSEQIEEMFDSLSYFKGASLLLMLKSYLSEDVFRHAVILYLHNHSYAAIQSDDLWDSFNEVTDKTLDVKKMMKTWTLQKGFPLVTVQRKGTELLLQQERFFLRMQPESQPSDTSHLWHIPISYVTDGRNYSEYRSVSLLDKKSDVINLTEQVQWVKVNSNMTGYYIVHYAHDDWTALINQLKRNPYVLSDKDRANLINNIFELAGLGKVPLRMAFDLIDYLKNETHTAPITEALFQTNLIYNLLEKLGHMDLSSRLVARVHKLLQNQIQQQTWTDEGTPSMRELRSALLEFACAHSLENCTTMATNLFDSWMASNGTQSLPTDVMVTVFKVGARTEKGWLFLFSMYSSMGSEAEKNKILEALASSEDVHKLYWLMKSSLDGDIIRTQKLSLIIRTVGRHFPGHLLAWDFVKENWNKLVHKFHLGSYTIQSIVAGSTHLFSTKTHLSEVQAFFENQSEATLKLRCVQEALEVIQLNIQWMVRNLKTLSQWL
# [2] = target: T2, Antigen peptide transporter 1/2 (Homo sapiens) (UniProt Q03518+Q03519); assay: (§1) Inhibition of TAP1/2 in human HeLa cells stably expressing H-2 Kb infected with vaccinia virus containing Ub-SIINFEKL epitope assessed as suppression of Ub-SIINFEKL binding to MHC1 H-2 Kb at cell surface by measuring reduction in 25D1 staining measured after 16 to 24 hrs by flow cytometric method; format: cell-based
# [3] = target: T3, Endoplasmic reticulum aminopeptidase 1 (Homo sapiens, UniProt Q9NZ08); assay: Activation of recombinant human C-terminal His6-tagged ERAP1 expressed in baculovirus infected BTA-TN-5B1-4 insect cells using L-AMC as substrate measured after 1 hr by fluorescence assay
# [4] = target: T3, Endoplasmic reticulum aminopeptidase 1; assay: Activation of recombinant human C-terminal His6-tagged ERAP1 expressed in baculovirus infected BTA-TN-5B1-4 insect cells at 10.7 uM using L-AMC as substrate measured after 1 hr by fluorescence assay relative to control
# [5] = target: T3, Endoplasmic reticulum aminopeptidase 1; assay: Inhibition of recombinant human C-terminal His6-tagged ERAP1 expressed in baculovirus infected BTA-TN-5B1-4 insect cells using WRCYEKMALK as substrate measured after 10 mins by LC-MS analysis
# [6] = target: T3, Endoplasmic reticulum aminopeptidase 1; assay: Activation of recombinant human C-terminal His6-tagged ERAP1 expressed in baculovirus infected BTA-TN-5B1-4 insect cells assessed as increase in Vmax/[…] ratio using varying levels of L-pNA as substrate incubated for 1 hr and measured for 5 to 10 mins by […] Michaelis-Menten equation analysis relative to control
# Outline: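 ERAP1 initial rates measured under steady-state conditions with the chromogenic substrate leucine p-nitroanilide (L-pNA), allowing a wide substrate range, across several compound concentrations. Rate-versus-substrate curves were fit to an allosteric Michaelis-Menten equation with a Hill coefficient to give V_max and K_half at each compound level. Activity was expressed as V_max/K_half relative to no-compound control.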
# [7] = target: T3, Endoplasmic reticulum aminopeptidase 1; assay: Competitive inhibition of recombinant human C-terminal His6-tagged ERAP1 expressed in baculovirus infected BTA-TN-5B1-4 insect cells using varying levels of LVAFKARKF as substrate measured at 2.5 mins interval for 20 mins by ABTS reagent based horseradish peroxidase-coupled Michaelis-Menten equation analysis
# [8] = target: T2, Antigen peptide transporter 1/2 (Homo sapiens); assay: as §1, with “staining at 50 uM” for “staining”; format: cell-based
# [9] = target: T3, Endoplasmic reticulum aminopeptidase 1; assay: as §1, with “ERAP1” for “TAP1/2”, “ss-LEQLE-SIINFEKL” for “Ub-SIINFEKL”; format: cell-based
# [10] = Activation of recombinant human C-terminal His6-tagged ERAP1 allele 2 mutant expressed in baculovirus infected BTA-TN-5B1-4 insect cells using L-AMC as substrate measured after 1 hr by fluorescence assay
# [11] = Activation of recombinant human C-terminal His6-tagged ERAP1 allele 3 mutant expressed in baculovirus infected BTA-TN-5B1-4 insect cells using L-AMC as substrate measured after 1 hr by fluorescence assay
# [12] = Activation of recombinant human C-terminal His6-tagged ERAP1 5-SNP mutant expressed in baculovirus infected BTA-TN-5B1-4 insect cells using L-AMC as substrate measured after 1 hr by fluorescence assay
# [13] = target: T3, Endoplasmic reticulum aminopeptidase 1; assay: Inhibition of recombinant human C-terminal His6-tagged ERAP1 expressed in baculovirus infected BTA-TN-5B1-4 insect cells using L-AMC as substrate measured after 1 hr by fluorescence assay
# [14] = target: T3, Endoplasmic reticulum aminopeptidase 1; assay: Competitive inhibition of recombinant human C-terminal His6-tagged ERAP1 expressed in baculovirus infected BTA-TN-5B1-4 insect cells using varying levels of L-pNA as substrate incubated for 1 hr and measured for 5 to 10 mins by […] Michaelis-Menten equation analysis
# T3 sequence (Q9NZ08 whole entry): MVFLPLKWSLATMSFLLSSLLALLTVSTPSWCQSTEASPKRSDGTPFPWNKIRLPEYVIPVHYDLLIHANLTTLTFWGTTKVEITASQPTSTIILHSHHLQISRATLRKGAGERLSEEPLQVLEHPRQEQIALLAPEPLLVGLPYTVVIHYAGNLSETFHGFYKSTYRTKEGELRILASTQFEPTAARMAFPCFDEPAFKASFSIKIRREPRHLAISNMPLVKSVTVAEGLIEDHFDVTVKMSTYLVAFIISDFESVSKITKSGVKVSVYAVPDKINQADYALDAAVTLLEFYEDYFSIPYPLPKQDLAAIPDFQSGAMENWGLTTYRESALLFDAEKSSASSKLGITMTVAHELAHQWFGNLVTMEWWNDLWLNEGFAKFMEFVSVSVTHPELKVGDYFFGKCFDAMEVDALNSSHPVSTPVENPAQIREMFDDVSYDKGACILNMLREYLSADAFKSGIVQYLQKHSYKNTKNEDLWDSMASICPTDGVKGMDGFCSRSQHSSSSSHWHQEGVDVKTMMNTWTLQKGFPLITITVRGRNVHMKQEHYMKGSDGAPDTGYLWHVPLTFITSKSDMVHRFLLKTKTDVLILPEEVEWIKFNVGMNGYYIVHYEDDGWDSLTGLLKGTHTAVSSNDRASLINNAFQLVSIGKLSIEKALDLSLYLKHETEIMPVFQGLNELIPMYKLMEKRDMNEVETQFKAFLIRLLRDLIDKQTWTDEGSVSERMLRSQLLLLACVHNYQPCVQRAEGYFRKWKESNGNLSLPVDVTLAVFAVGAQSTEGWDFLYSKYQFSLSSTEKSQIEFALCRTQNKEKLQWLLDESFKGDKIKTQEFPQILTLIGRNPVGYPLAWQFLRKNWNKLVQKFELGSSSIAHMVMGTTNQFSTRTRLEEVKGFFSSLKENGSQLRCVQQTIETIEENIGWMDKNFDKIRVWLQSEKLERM
smiles,measurement,setting,value
COC(=O)c1ccc(OC)c(S(=O)(=O)Nc2cc(C(F)(F)F)ccc2N2CCCCC2)c1,IC50,[1],> 200 µM
same,inhibition,[2],Active
O=C(O)c1cccc(S(=O)(=O)Nc2cc(C(F)(F)F)ccc2N2CCCCC2)c1,IC50,[1],> 200 µM
COc1ccc(C(=O)O)cc1S(=O)(=O)Nc1cc(C(F)(F)F)ccc1N1CCN(C)CC1,IC50,[1],> 200 µM
COc1ccc(C(=O)O)cc1S(=O)(=O)Nc1cc(C(F)(F)F)ccc1N1CCCCC1,inhibition (INH),"[1]; mouse, 1 h",Not Active
same,AC50,[3],4.1 µM
same,Activity,[4],> 40%
same,IC50,[5],5.3 µM
same,fold change (FC),[6],< 1.8
same,Ki,[7],3.8 µM
same,inhibition,[8],inactive
same,IC50,[9],1 µM
same,AC50,[10],0.88 µM
same,AC50,[11],3.1 µM
same,AC50,[12],2.7 µM
O=C(O)c1ccc(Cl)c(S(=O)(=O)Nc2cc(C(F)(F)F)ccc2N2CCCCC2)c1,IC50,[1],> 200 µM
COc1ccc(C(=O)O)cc1S(=O)(=O)Nc1ccccc1N1CCCCC1,IC50,[1],> 200 µM
COc1ccc(C(=O)O)cc1S(=O)(=O)Nc1cc(C)ccc1N1CCCCC1,IC50,[1],> 200 µM
CC(C)C[C@H](N)CS,inhibition,[8],inactive
O=C(O)c1ccc(Br)c(S(=O)(=O)Nc2cc(C(F)(F)F)ccc2N2CCCCC2)c1,IC50,[1],> 200 µM
N=C(NCCc1c[nH]c2ccccc12)NS(=O)(=O)c1cc(F)ccc1F,IC50,[13],9.2 µM
same,Ki,[14],51.7 µM
same,inhibition,[8],Active
COc1ccc(C(=O)O)cc1S(=O)(=O)Nc1cc(F)ccc1N1CCCCC1,IC50,[1],> 200 µM
